Screens (PubChem)
Most compounds without a hit are left out; they make up all but 4.3% or so of the library.
TAAR1 ag = human TAAR1 agonists, primary screen, Fluo-8 calcium fluorescence, CHO RD-HGA16 cells; Trace amine-associated receptor 1 (Homo sapiens), Q96RJ0; vehicle wells 0%, saturating PEA agonist 100%; 0.99% of 360,000 active; activation, % at 3 µM;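 active means activation above the mean activation of all test compounds in the run plus 3 SD, cut at about 38% in these data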
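Assay system – CHO-derived RD-HGA16 cells with stable Gα16 and human TAAR1 · Compound dosing – one-point dosing at 3 µM (nominal) · Incubation – 17-24 h seeding, 75 min 37 °C dye, 30 min RT · Measured by – kinetic Fluo-8 calcium fluorescence · Control set – DMSO vehicle as 0%, PEA at EC100 as 100% · Repeats – single well for each compound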
TAAR1 antag = human TAAR1 antagonists, primary screen, Fluo-8 calcium fluorescence, CHO RD-HGA16 cells; Trace amine-associated receptor 1 (Homo sapiens), Q96RJ0; antagonist; inhibition, % at 3 µM; 1.5% of 360,000 active;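 active means inhibition above a per-plate cutoff, the mean inhibition of test compounds on that plate plus 3 SD, cut at about 49% in these data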
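Material: CHO RD-HGA16 cells bearing hTAAR1; compound dosing: one-point dosing, 3 µM nominal final; schedule: dye loading 75 min at 37 °C, then 30 min room temperature; measured by: calcium fluorescence with Fluo-8; control set: vehicle and agonist controls; replication: n of 1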
OX1R antag-1 = antagonists of human orexin 1 receptor (OX1R) | 1.8% of 330,000 active | Orexin/Hypocretin receptor type 1 (Homo sapiens), O43613 | inhibition, % at 6.6 µM | OX1R-expressing cells, FRET antagonist read-out; in the data active means inhibition mostly above about 38%, no sharp cut-off; inactive means mostly below about 40%
Target sequence (O43613 whole entry, looked up): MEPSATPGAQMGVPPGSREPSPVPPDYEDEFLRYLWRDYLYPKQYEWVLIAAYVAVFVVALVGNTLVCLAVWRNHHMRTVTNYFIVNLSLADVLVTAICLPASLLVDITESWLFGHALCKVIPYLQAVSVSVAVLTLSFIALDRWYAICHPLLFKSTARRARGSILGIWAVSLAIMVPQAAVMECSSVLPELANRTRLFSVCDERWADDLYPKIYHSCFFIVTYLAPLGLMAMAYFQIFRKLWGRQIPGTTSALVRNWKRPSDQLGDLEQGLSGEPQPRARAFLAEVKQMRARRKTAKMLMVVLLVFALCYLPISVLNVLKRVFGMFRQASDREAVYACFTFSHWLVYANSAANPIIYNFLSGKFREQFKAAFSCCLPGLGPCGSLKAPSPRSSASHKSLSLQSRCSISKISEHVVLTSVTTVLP
CHO parental Ca = ATP-evoked calcium signal inhibitors, parental CHO, primary screen, counter-screen for OX1R antagonist project, cell-based, fluorescence, Fluo-8 calcium dye | parental CHO-K1, ATP-induced calcium, Fluo-8 fluorescence | inhibition, % at 5.6 µM | 0.63% of 330,000 active | AID 463079, 2010;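 active means inhibition above that plate's mean sample inhibition plus 3 SD, cut at about 26% in these data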
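Material: Parental CHO cells | Reagent: ATP | Compound dosing: Single nominal dose of 5.6 µM per compound | Detection: Intracellular calcium via Fluo-8 no-wash fluorescent dye | Read-out: % inhibition of ATP-induced calcium mobilization | Benchmarks: Low control ATP plus DMSO, high control DMSO only | Replicates: Singlicate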
GalR3 antag = GalR3 antagonists in HEK293 cells, primary screen, cell-based, fluorescence readout | Galanin receptor type 3 (Homo sapiens), O60755 | 0.44% of 360,000 active | HEK293 GalR3-CNG cAMP membrane potential fluorescence; galR3 body fused to GalR1 C-terminus | inhibition, % at 3 µM;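 active means inhibition above the screen-wide average plus 3 SD, cut at about 13% in these data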;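 further: forskolin and galanin both at EC90 stimulate the cells; cAMP rise reported by CNG channel membrane potential dye signal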
OX1R antag-2 = OX1R (HCRTR1) antagonists, primary screen, fluorescence, CHO/OX1R cells, Fluo-8 calcium, orexin A. Fluo-8 calcium fluorescence. inhibition, % at 5 µM. 0.43% of 330,000 active;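 active means inhibition above its plate's threshold, mean inhibition of all tested compounds on the plate plus 3 SD, cut at about 37% in these data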
GalR3 antag conf = GalR3 antagonist hit confirmation, cell-based, fluorescence, triplicate; HEK293 GalR3 CNG cAMP biosensor, membrane potential fluorescence; galR3 fused to GalR1 carboxy tail; challenged with forskolin and galanin at EC90; inhibition, % at 3 µM; shares compounds with GalR3 antag; 59% of 1,600 active;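 active means inhibition above the primary screen's cutoff, the mean inhibition of all screened compounds plus 3 SD, cut at about 13% in these data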
CNG parental = nonspecific cAMP agonists in parental HEK-CNG cells, counter-screen for GalR3 antagonist project, cell-based, fluorescence, high throughput | shares compounds with GalR3 antag | HEK293-CNG parental cells, cAMP membrane potential fluorescence; normalised: DMSO wells 0%, forskolin wells 100% | activation, % at 3 µM | 10% of 1,600 active; in the data active means activation above about 1.3%
Hits are given with their value; - = inactive; . = no result given.

SMILES | TAAR1 ag | TAAR1 antag | OX1R antag-1 | CHO parental Ca | GalR3 antag | OX1R antag-2 | GalR3 antag conf | CNG parental
c1ccc(CN2CCC(N3CCN(Cc4ccc5c(c4)OCO5)CC3)CC2)cc1 | - | - | - | - | 40 | - | - | 6.0
Cc1cc(O)ccc1C1(c2ccc(O)cc2C)OC(=O)c2ccccc21 | - | - | - | - | - | - | . | .
C=CCN1C[C@H](COC(=O)c2ccc(C)c(C)c2)Oc2cccc(F)c2S1(=O)=O | - | - | . | . | - | . | . | .
C=CCNC(=O)/C(=C/c1cn(-c2ccccc2)nc1-c1cccc([N+](=O)[O-])c1)NC(=O)c1ccccc1 | - | - | - | - | 16 | - | - | -
O=C(COC(=O)c1cccc([N+](=O)[O-])c1)c1ccc2c(c1)OCO2 | . | . | - | - | . | - | . | .
CCC(C)(C)c1ccc(OCCCC[n+]2cccc(C)c2C)c(C(C)(C)CC)c1 | - | - | - | 40 | 15 | 52 | 67 | 1.3
CC(C)CN(C(=O)CCC1CCCCC1)c1c(N)n(CC(C)C)c(=O)[nH]c1=O | - | - | . | . | - | . | . | .
CCOc1cc(CNCc2ccccc2)ccc1OCc1ccc(Cl)cc1 | 48 | - | - | 92 | 42 | 69 | 26 | 5.5
Cc1ccccc1NC(=O)N(C)[C@H]1C[C@H]2c3[nH]c4c(-c5ccc6c(c5)OCO6)cccc4c3CCN2C(=O)[C@H]1[C@H](C)O | - | - | . | . | - | . | . | .
O=C(Nc1ccccc1C1CC1)c1cccs1 | - | - | - | - | 78 | - | - | -
CN(C(=O)c1cccc(NC(=O)c2ccccc2)c1)C1CCCCC1 | - | - | - | - | - | - | . | .
CC(=O)Nc1ccc(N2C(=O)CC(Sc3nc(C)cc(C)n3)C2=O)cc1 (configuration not stated) | - | - | - | - | - | - | . | .
CC(=O)c1cccc(NS(=O)(=O)c2ccc(C(=O)Nc3ccccc3)cc2)c1 | - | - | 74 | 71 | 56 | 70 | 71 | -
COCCCNC(=O)C[C@H]1C[C@@]2(C(=O)OC)C(=C[C@H](C(C)(C)C)O[C@@H]2C)N(CCC2=CCCCC2)C1=O | - | - | . | . | - | . | . | .
Nc1ccc(C(=O)OCc2nc3cc4ccccc4cc3[nH]2)cc1 | - | - | - | - | - | - | . | .
CCOC(=O)C1=C(CSc2nccn2C)NC(=O)NC1c1cc(C)ccc1C (configuration not stated) | - | - | - | - | - | - | . | .
CCC(NC(=O)c1ccccc1NC(=O)C(C)(C)C)C(=O)N1CCCC1 (configuration not stated) | - | - | - | - | 15 | - | - | -
Cc1ccc2[nH]c(=O)c(CN(Cc3nnnn3C3CCCC3)C3CCCCC3)cc2c1 | - | - | - | - | 13.7 | - | - | -
CC(=O)c1ccc(OCCCC(=O)Nc2ccc(Cl)c(S(=O)(=O)N3CCOCC3)c2)cc1 | - | - | . | . | 87.2 | . | 92.7 | -
CNCC(O)c1ccc(OC(=O)C(C)(C)C)c(OC(=O)C(C)(C)C)c1 (configuration not stated) | - | - | - | - | 55 | - | 63 | 13
COc1ccc(-c2c(-c3ccccc3OC)oc3ccccc23)cc1F | - | - | - | - | . | - | - | -
O=c1ccc2c(ccc3ncccc32)o1 | - | - | . | . | - | . | . | .
COc1ccc(-n2c(SCc3ccc(C#N)cc3)nnc2-c2ccccn2)cc1 | - | - | - | - | - | - | . | .
NC(N)=N/N=C/c1cccc([N+](=O)[O-])c1O | - | - | - | - | - | - | . | .
